From ChEMBL document CHEMBL4138085, “Design, synthesis and antimicrobial evaluation of novel benzimidazole-incorporated sulfonamide analogues” (Eur J Med Chem, 2017)
In brackets after ≈: the same amount, converted by molar mass.

How the values were obtained:
[1] = tested on: Salmonella typhi; experiment: Antibacterial activity against Bacillus typhi after 24 hrs by NCCLS two fold broth microdilution method; format: functional, Salmonella enterica subsp. enterica serovar Typhi; conditions: Salmonella enterica
Procedure, shortened: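 Two-fold serial broth microdilution per NCCLS. DMSO stocks diluted in Mueller–Hinton broth to 512, 256, 128, 64, 32, 16, 8, 4, 2, 1, 0.5 µg/mL. Chloromycin and norfloxacin as reference drugs; DMSO with inoculum, no drug, as solvent control. Incubation 37 °C for 24 h. Growth read visually and spectrophotometrically. MIC is the lowest concentration completely inhibiting growth; triplicate.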

[2] = tested on: Saccharomyces cerevisiae; experiment: Antifungal activity against Saccharomyces cerevisiae after 24 hrs by NCCLS two fold broth microdilution method; format: functional
Procedure, shortened: (§1)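 Two-fold serial microdilution following NCCLS. A spore suspension in sterile distilled water was prepared from one-day-old cultures grown on Sabouraud agar and adjusted to a final 1–5 × 10^3 spores/mL. DMSO stocks were diluted in RPMI 1640 to eleven concentrations (0.5–512 µg/mL), inoculated and held at 35 °C for 24 h. Growth was read visually and spectrophotometrically, MIC was the lowest concentration with complete inhibition, and runs were in triplicate.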

[3] = tested on: Candida albicans; experiment: Antifungal activity against Candida albicans ATCC 76615 after 24 hrs by NCCLS two fold broth microdilution method; format: functional; conditions: ATCC 76615, 24 h; procedure, shortened: as §1
[4] = tested on: Pseudomonas aeruginosa; experiment: Antibacterial activity against Pseudomonas aeruginosa ATCC 27853 after 24 hrs by NCCLS two fold broth microdilution method; format: functional; conditions: ATCC 27853, 24 h
Procedure, shortened: (§2)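 Two-fold serial broth microdilution in 96-well plates following NCCLS. Plates were inoculated and incubated at 37 °C for 24 h, with growth read visually and spectrophotometrically. MIC was taken as the lowest concentration giving complete growth inhibition. Run in triplicate, with a DMSO-plus-inoculum solvent control.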

[5] = tested on: Staphylococcus aureus; experiment: Antibacterial activity against Staphylococcus aureus ATCC 25923 after 24 hrs by NCCLS two fold broth microdilution method; format: functional; conditions: ATCC 25923, 24 h
Procedure, shortened: (§3)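 Two-fold serial broth microdilution in 96-well plates following NCCLS. Compounds were dissolved in DMSO as stocks, then diluted in Mueller–Hinton broth to final concentrations of 0.5–512 µg/mL. Plates were inoculated and incubated at 37 °C for 24 h, with growth read visually and spectrophotometrically. MIC was taken as the lowest concentration giving complete growth inhibition. Run in triplicate, with a DMSO-plus-inoculum solvent control.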

[6] = tested on: Aspergillus flavus; experiment: Antifungal activity against Aspergillus flavus after 24 hrs by NCCLS two fold broth microdilution method; format: functional; procedure, shortened: as §1
[7] = tested on: Bacillus subtilis; experiment: Antibacterial activity against Bacillus subtilis ATCC 21216 after 24 hrs by NCCLS two fold broth microdilution method; format: functional; conditions: ATCC 21216, 24 h; procedure, shortened: as §3
[8] = tested on: Cyberlindnera jadinii; experiment: Antifungal activity against Candida utilis after 24 hrs by NCCLS two fold broth microdilution method; format: functional; conditions: Williopsis jadinii; procedure, shortened: as §1
[9] = tested on: Micrococcus luteus; experiment: Antibacterial activity against Micrococcus luteus ATCC 4698 after 24 hrs by NCCLS two fold broth microdilution method; format: functional; conditions: NCTC 2665, 24 h; procedure, shortened: as §3
[10] = tested on: Pichia norvegensis; experiment: Antifungal activity against Candida mycoderma after 24 hrs by NCCLS two fold broth microdilution method; format: functional
[11] = tested on: Staphylococcus aureus; experiment: Antibacterial activity against methicillin-resistant Staphylococcus aureus N315 after 24 hrs by NCCLS two fold broth microdilution method; format: functional; conditions: N315, 24 h
Procedure, shortened: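 Two-fold serial broth microdilution per NCCLS. Chloromycin and norfloxacin as reference drugs; DMSO with inoculum, no drug, as solvent control. Incubation 37 °C for 24 h. Growth read visually and spectrophotometrically. MIC is the lowest concentration completely inhibiting growth; triplicate.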

[12] = tested on: Bacillus; experiment: Antibacterial activity against Bacillus proteus ATCC 13315 after 24 hrs by NCCLS two fold broth microdilution method; format: functional; conditions: ATCC 13315, 24 h; procedure, shortened: as §3
[13] = tested on: Escherichia coli; experiment: Antibacterial activity against Escherichia coli ATCC 8099 after 24 hrs by NCCLS two fold broth microdilution method; format: functional; conditions: ATCC 8099, 24 h; procedure, shortened: as §2

Compound	MIC [1] [µg/mL]	MIC [2] [µg/mL]	MIC [3] [µg/mL]	MIC [4] [µg/mL]	MIC [5] [µg/mL]	MIC [6] [µg/mL]	MIC [7] [µg/mL]	MIC [8] [µg/mL]	MIC [9] [µg/mL]	MIC [10] [µg/mL]	MIC [11] [µg/mL]	MIC [12] [µg/mL]	MIC [13] [µg/mL]
CC(=O)Nc1ccc(S(=O)(=O)Cc2nc3ccccc3n2Cc2ccc(Cl)c(Cl)c2)cc1	512 (≈ 1050 µM)	32 (≈ 65.5 µM)	64 (≈ 131 µM)	512 (≈ 1050 µM)	64 (≈ 131 µM)	16 (≈ 32.8 µM)	128 (≈ 262 µM)	512 (≈ 1050 µM)	256 (≈ 524 µM)	512 (≈ 1050 µM)	512 (≈ 1050 µM)	128 (≈ 262 µM)	256 (≈ 524 µM)
OC(Cn1cncn1)(Cn1cncn1)c1ccc(F)cc1F [FLUCONAZOLE]	–	16 (≈ 52.2 µM)	1 (≈ 3.27 µM)	–	–	256 (≈ 836 µM)	–	8 (≈ 26.1 µM)	–	4 (≈ 13.1 µM)	–	–	–
CCCn1c(CS(=O)(=O)c2ccc(NC(C)=O)cc2)nc2ccccc21	32 (≈ 86.1 µM)	16 (≈ 43.1 µM)	64 (≈ 172 µM)	128 (≈ 345 µM)	128 (≈ 345 µM)	128 (≈ 345 µM)	16 (≈ 43.1 µM)	64 (≈ 172 µM)	256 (≈ 689 µM)	16 (≈ 43.1 µM)	64 (≈ 172 µM)	64 (≈ 172 µM)	128 (≈ 345 µM)
CC(=O)Nc1ccc(S(=O)(=O)Cc2nc3ccccc3n2CCCCCn2c3ccccc3c3ccccc32)cc1	64 (≈ 113 µM)	32 (≈ 56.7 µM)	512 (≈ 907 µM)	16 (≈ 28.3 µM)	256 (≈ 453 µM)	128 (≈ 227 µM)	512 (≈ 907 µM)	512 (≈ 907 µM)	128 (≈ 227 µM)	32 (≈ 56.7 µM)	512 (≈ 907 µM)	512 (≈ 907 µM)	512 (≈ 907 µM)
CCCCCCCCCCn1c(CS(=O)(=O)c2ccc(N)cc2)nc2ccccc21	512 (≈ 1200 µM)	512 (≈ 1200 µM)	512 (≈ 1200 µM)	512 (≈ 1200 µM)	512 (≈ 1200 µM)	512 (≈ 1200 µM)	512 (≈ 1200 µM)	8 (≈ 18.7 µM)	512 (≈ 1200 µM)	512 (≈ 1200 µM)	512 (≈ 1200 µM)	512 (≈ 1200 µM)	512 (≈ 1200 µM)
CCn1c(CS(=O)(=O)c2ccc(NC(C)=O)cc2)nc2ccccc21	64 (≈ 179 µM)	512 (≈ 1430 µM)	64 (≈ 179 µM)	32 (≈ 89.5 µM)	128 (≈ 358 µM)	64 (≈ 179 µM)	32 (≈ 89.5 µM)	64 (≈ 179 µM)	128 (≈ 358 µM)	256 (≈ 716 µM)	128 (≈ 358 µM)	64 (≈ 179 µM)	256 (≈ 716 µM)
CC(=O)Nc1ccc(S(=O)(=O)Cc2nc3ccccc3n2Cc2ccccc2Cl)cc1	16 (≈ 35.2 µM)	512 (≈ 1130 µM)	32 (≈ 70.5 µM)	16 (≈ 35.2 µM)	32 (≈ 70.5 µM)	8 (≈ 17.6 µM)	32 (≈ 70.5 µM)	512 (≈ 1130 µM)	64 (≈ 141 µM)	512 (≈ 1130 µM)	32 (≈ 70.5 µM)	512 (≈ 1130 µM)	32 (≈ 70.5 µM)
Nc1ccc(S(=O)(=O)Cc2nc3ccccc3n2Cc2ccc(Cl)c(Cl)c2)cc1	64 (≈ 143 µM)	256 (≈ 574 µM)	64 (≈ 143 µM)	512 (≈ 1150 µM)	512 (≈ 1150 µM)	512 (≈ 1150 µM)	512 (≈ 1150 µM)	256 (≈ 574 µM)	256 (≈ 574 µM)	512 (≈ 1150 µM)	128 (≈ 287 µM)	512 (≈ 1150 µM)	512 (≈ 1150 µM)
CCCCCCn1c(CS(=O)(=O)c2ccc(N)cc2)nc2ccccc21	512 (≈ 1380 µM)	512 (≈ 1380 µM)	512 (≈ 1380 µM)	128 (≈ 345 µM)	128 (≈ 345 µM)	512 (≈ 1380 µM)	512 (≈ 1380 µM)	512 (≈ 1380 µM)	512 (≈ 1380 µM)	512 (≈ 1380 µM)	512 (≈ 1380 µM)	256 (≈ 689 µM)	512 (≈ 1380 µM)
Nc1ccc(S(=O)(=O)Cc2nc3ccccc3n2Cc2ccccc2Cl)cc1	16 (≈ 38.8 µM)	512 (≈ 1240 µM)	16 (≈ 38.8 µM)	16 (≈ 38.8 µM)	16 (≈ 38.8 µM)	32 (≈ 77.7 µM)	16 (≈ 38.8 µM)	512 (≈ 1240 µM)	64 (≈ 155 µM)	512 (≈ 1240 µM)	32 (≈ 77.7 µM)	256 (≈ 621 µM)	128 (≈ 311 µM)
CC(=O)Nc1ccc(S(=O)(=O)Cc2nc3ccccc3n2Cc2ccccc2F)cc1	64 (≈ 146 µM)	512 (≈ 1170 µM)	256 (≈ 585 µM)	128 (≈ 293 µM)	512 (≈ 1170 µM)	64 (≈ 146 µM)	64 (≈ 146 µM)	32 (≈ 73.1 µM)	32 (≈ 73.1 µM)	512 (≈ 1170 µM)	128 (≈ 293 µM)	128 (≈ 293 µM)	256 (≈ 585 µM)
CC(=O)Nc1ccc(S(=O)(=O)Cc2nc3ccccc3n2Cc2ccc(Cl)cc2)cc1	64 (≈ 141 µM)	64 (≈ 141 µM)	128 (≈ 282 µM)	512 (≈ 1130 µM)	512 (≈ 1130 µM)	512 (≈ 1130 µM)	256 (≈ 564 µM)	512 (≈ 1130 µM)	128 (≈ 282 µM)	32 (≈ 70.5 µM)	512 (≈ 1130 µM)	256 (≈ 564 µM)	128 (≈ 282 µM)
Nc1ccc(S(=O)(=O)Cc2nc3ccccc3n2CCCCCn2c3ccccc3c3ccccc32)cc1	64 (≈ 122 µM)	64 (≈ 122 µM)	512 (≈ 980 µM)	512 (≈ 980 µM)	512 (≈ 980 µM)	128 (≈ 245 µM)	32 (≈ 61.2 µM)	512 (≈ 980 µM)	512 (≈ 980 µM)	16 (≈ 30.6 µM)	128 (≈ 245 µM)	512 (≈ 980 µM)	64 (≈ 122 µM)
O=C(N[C@H](CO)[C@H](O)c1ccc([N+](=O)[O-])cc1)C(Cl)Cl [CHLORAMPHENICOL]	32 (≈ 99 µM)	–	–	–	8 (≈ 24.8 µM)	–	32 (≈ 99 µM)	–	8 (≈ 24.8 µM)	–	–	32 (≈ 99 µM)	–
CCn1cc(C(=O)O)c(=O)c2cc(F)c(N3CCNCC3)cc21 [NORFLOXACIN]	1 (≈ 3.13 µM)	–	–	1 (≈ 3.13 µM)	8 (≈ 25.1 µM)	–	2 (≈ 6.26 µM)	–	1 (≈ 3.13 µM)	–	1 (≈ 3.13 µM)	4 (≈ 12.5 µM)	1 (≈ 3.13 µM)
